NadD block: blocks S. aureus nicotinate mononucleotide adenylyltransferase | purified NadD enzyme, colorimetric absorbance read-out | hit rate 0.78% among 360,000 | inhibition, % at 20 µM; in the data active = inhibition above about 26%
core dimer inh: HCV core protein dimerization inhibition. TR-FRET GST/Flag-core106 dimerization, 1536-well. hit rate 0.33% among 300,000. inhibition, % at 5 µM;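 active = inhibition above the mean of all tested compounds plus 3 SD, set per screening campaign, cut at about 45% in these data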
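Assay system: GST-tagged and Flag-tagged HCV core protein residues 1-106 / Times: compound-protein-antibody incubation 4 h at 22.5 °C / Signal: time-resolved FRET, ex 340 nm, em 617 and 671 nm / Evaluation: % inhibition based on acceptor/donor emission ratio / Benchmarks: wells lacking GST-core106 and wells with excess unlabelled core106 / Repeats: singlicate, one well per compound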
IMP-1 inh-1: blocks Pseudomonas aeruginosa IMP-1 metallo-beta-lactamase; inhibition, % at 5.6 µM; hit rate 0.45% among 290,000; purified IMP-1, nitrocefin hydrolysis, epi-absorbance fluorescence;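 active = inhibition above the mean plus 3 SD of all compounds in the same screening run, cut at about 4.5% in these data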;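 note: 0% = IMP-1 with DMSO and 100% = DMSO wells lacking enzyme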
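System – purified recombinant IMP-1 beta-lactamase · Input – IMP-1 dispensed at 0.2 nM · Timing – 15 min preincubation plus 25 min reaction at 25 °C · Signal – Epi-absorbance fluorescence, 480 nm excitation, 530 nm emission · Measure – percent IMP-1 inhibition derived from blank-referenced optical density · Controls – Enzyme-plus-DMSO low control, enzyme-free DMSO high control · Replication – singlicate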
VIM-2 inhibitor: blocks Pseudomonas aeruginosa VIM-2 metallo-beta-lactamase; purified VIM-2, nitrocefin hydrolysis, epi-absorbance fluorescence; inhibition, % at 5.6 µM; hit rate 0.89% among 290,000; AID 1527;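 active = inhibition above the mean of all tested compounds plus 3 SD, cutoff set per screening run, cut at about 7.5% in these data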;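 note: red hydrolysis product quenches plate fluorescence so inhibitors raise well fluorescence; 0% = enzyme with DMSO and 100% = DMSO without enzyme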
IMP-1 inh-2: IMP-1 inhibition, counter-screen for VIM-2 inhibitors | purified IMP-1, nitrocefin hydrolysis, epi-absorbance fluorescence | inhibition, % at 5.6 µM | AID 1856 | 1,300 tested, under 10 active | shares compounds with VIM-2 inhibitor; call rule not given here;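 note: 0% = enzyme with vehicle and 100% = vehicle without enzyme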
VIM-2 FRET inh: VIM-2 FRET inhibition, artifact counter-screen; purified VIM-2, CCF2 FRET substrate hydrolysis; AID 1857; shares compounds with VIM-2 inhibitor; inhibition, % at 5.6 µM; hit rate 23% among 1,300;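 active = inhibition above the mean of all tested compounds plus 3 SD, cut at about 19% in these data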;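 note: 0% = VIM-2 plus DMSO and 100% = no enzyme wells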
TEM-1 counter: TEM-1 inhibition, counter-screen for VIM-2 inhibitors; shares compounds with VIM-2 inhibitor; Purified TEM-1, nitrocefin hydrolysis, epi-absorbance fluorescence; inhibition, % at 5.6 µM; hit rate 3% among 1,300;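 active = inhibition above that campaign's mean inhibition plus 3 SD, cut at about 0.46% in these data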;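 note: 0% = TEM-1 with DMSO and 100% = TEM-1 with 100 µM potassium clavulanate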
Target sequence (P62593 whole entry, looked up): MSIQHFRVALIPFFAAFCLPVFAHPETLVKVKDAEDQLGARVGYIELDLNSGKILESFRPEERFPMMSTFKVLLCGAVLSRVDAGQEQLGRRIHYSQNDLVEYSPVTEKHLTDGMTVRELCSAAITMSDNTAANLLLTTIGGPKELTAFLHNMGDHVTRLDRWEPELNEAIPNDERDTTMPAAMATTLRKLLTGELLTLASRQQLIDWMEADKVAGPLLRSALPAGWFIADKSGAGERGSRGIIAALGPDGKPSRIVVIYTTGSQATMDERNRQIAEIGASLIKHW
VIM-2 inh conf: confirmation of P. aeruginosa VIM-2 metallo-beta-lactamase inhibitors | inhibition, % at 5.6 µM | hit rate 96% among 1,300 | purified VIM-2, nitrocefin hydrolysis, epi-absorbance | shares compounds with VIM-2 inhibitor;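 active = inhibition of the VIM-2 beta-lactamase enzyme above about 11% from the earlier first-round screen, limit read from the data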;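 note: 0% = VIM-2 with DMSO and 100% = buffer wells without enzyme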
An asterisk follows results filed as active; / = no result shown. Compounds with a hit are over-represented: about 1.9% of the library has one in this group of screens.

SMILES | NadD block | core dimer inh | IMP-1 inh-1 | VIM-2 inhibitor | IMP-1 inh-2 | VIM-2 FRET inh | TEM-1 counter | VIM-2 inh conf
S=c1[nH]nc(-c2ccco2)n1Cc1ccccc1 | 0.1 | -7.4 | 0.5 | 26.4* | -3.2 | 58.5* | -7.8 | 40.4*
COC(=O)Cn1c(=NC(=O)c2ccc(S(=O)(=O)N3CCc4ccccc4C3)cc2)sc2cc(OC)ccc21 | 12.2 | 5.6 | -0.8 | -2.8 | / | / | / | /
Cc1ccc(NC(=O)CCCSc2nc3ccccc3[nH]2)cc1 | -1.0 | 0.6 | -1.6 | -5.5 | / | / | / | /
Cc1ccc(SCC(=O)Nc2ccc(S(N)(=O)=O)cc2)cc1 | -4.2 | 1.2 | -1.2 | -0.5 | / | / | / | /
NC(=O)c1ccc(N=Nc2c(O)c3ccccc3[nH]c2=O)cc1 | / | -13.4 | -2.0 | -2.9 | / | / | / | /
O=C(CSc1nnc(NC(=O)Cc2ccccc2)s1)NCC1CCCO1 (stereo not drawn) | -7.6 | 0.5 | -1.3 | -0.9 | / | / | / | /
COc1ccc(/C=C2/SC(c3ccc(C)cc3)=NC2=O)cc1OC | -4.2 | 4.0 | 0.3 | 15.1* | 9.4* | -1.8 | 19.6* | 13.8*
Cc1ccc(-c2nn3cnnc3c3ccccc23)cc1C | 3.1 | 0.1 | -1.2 | 23.5* | 0.2 | 5.5 | 1.6* | 39.0*
CSc1sc(C(=O)NC(=O)NCc2ccncc2)c(C)c1-c1ccon1 | 0.6 | 2.1 | -2.5 | 32.4* | -3.1 | -6.7 | -5.6 | 41.6*
Cc1ccc(C)n1CCN1CCN(C(=O)CSc2nc3ccccc3nc2N2CCOCC2)CC1 | -2.4 | 10.4 | -0.9 | 16.0* | -3.4 | -5.1 | -7.8 | 14.6*
O=C(O)C(O)Cc1c[nH]c2ccccc12 (stereo not drawn) | 0.4 | -2.2 | -4.3 | -1.7 | / | / | / | /
Cc1ccc(NC(=O)C(C)S)cc1 (stereo not drawn) | -7.2 | 3.5 | -0.7 | 9.6* | 1.3 | 4.1 | -6.0 | 30.4*
CCOc1ccc(CCNC(=O)C2CCCN2C(=O)OCc2ccccc2)cc1OCC (stereo not drawn) | -2.6 | 4.6 | -2.2 | -2.3 | / | / | / | /
CCn1c(-c2ccco2)n[nH]c1=S | 4.4 | 2.7 | -1.3 | 4.1 | / | / | / | /
Cc1cc2oc(=O)cc(CN3CCCC3)c2cc1C | -5.0 | / | / | / | / | / | / | /
Nc1nccc(-c2ccc(-n3cnc4ccccc43)cc2)n1 | 1.2 | 2.9 | -3.7 | 18.1* | -3.9 | -5.7 | -6.3 | 38.5*
CC(C)c1ncc(CO)n1Cc1c(Cl)cccc1Cl | -1.7 | / | / | / | / | / | / | /
Cc1c(OC(C)C(=O)NC2CC(C)(C)NC(C)(C)C2)ccc2c3c(c(=O)oc12)CCC3 (stereo not drawn) | -4.7 | 6.7 | 0.8 | 25.8* | -2.3 | -2.3 | -11.5 | 37.5*
O=C1C=C(c2ccc3c(c2)OCCO3)C[C@@H](c2ccc(F)cc2)C1 | -5.7 | / | / | / | / | / | / | /
O=C(Nc1nncs1)C12CC3CC(CC(C3)C1)C2 | 1.8 | -7.5 | -2.7 | 0.3 | / | / | / | /
C=CCNc1nc2ccccc2nc1NS(=O)(=O)c1ccc(Br)cc1 | -1.7 | 7.8 | -1.2 | -1.8 | / | / | / | /
CCOc1ccc(S(=O)(=O)NCc2cccnc2)cc1NC(=O)c1ccccc1 | 6.1 | / | / | / | / | / | / | /
CCCN1CCN(C(=O)Cn2nc(CC)n3c(cc4sccc43)c2=O)CC1 | 2.9 | -6.1 | -1.5 | 33.0* | -2.4 | 0.3 | -6.6 | 38.7*
O=C(COC(=O)c1cc([N+](=O)[O-])ccc1N1CCOCC1)NCc1ccc(Cl)cc1Cl | -8.9 | 1.0 | 0.6 | -1.4 | / | / | / | /
O=C(NC(=S)NCC1CCCO1)c1ccccc1Br (stereo not drawn) | -4.5 | -7.3 | -1.2 | 27.9* | -3.0 | 52.0* | -4.3 | 36.0*
O=C(O)C(NC(=O)c1ccccc1)=C(Cl)Cl | -6.1 | -7.0 | -3.6 | 23.1* | -2.7 | 44.1* | -5.2 | 24.7*
